Paper PMC6447450 (Structure (London, England : 1993), 2019)
“Also recorded” adds a separate entry of the source.

What was measured:
[1] = system: Bfl-1, Mcl-1, Bcl-xL, Bcl-w, and Bcl-2; experiment: Yeast-surface display FACS binding to five Bcl-2 family paralogs; design: species or system human; details: for selectivity of Mcl-1 binders among Bcl-2 family paralogs (in words): Mcl-1 versus Bfl-1, Bcl-xL
In short: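 Myc-tagged human Mcl-1 (172-327), Bfl-1 (1-151), Bcl-2 (1-217), Bcl-w (1-164) and Bcl-xL (1-209) tested at 1000, 100, 10 and 1 nM on peptide-displaying yeast induced in galactose medium for 20-24 hr at 30 °C. Display detected with anti-HA and bound target with anti-c-myc (15 min, 4 °C), then APC anti-mouse and PE anti-rabbit (15 min, 4 °C, dark). Read-out: FACS median binding signal of expression-positive cells.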

Bfl-1 = target: T1, Bfl-1 (Homo sapiens, UniProt Q16548); experiment: Yeast-surface display FACS binding to Bfl-1
T1 sequence (Q16548 1-151): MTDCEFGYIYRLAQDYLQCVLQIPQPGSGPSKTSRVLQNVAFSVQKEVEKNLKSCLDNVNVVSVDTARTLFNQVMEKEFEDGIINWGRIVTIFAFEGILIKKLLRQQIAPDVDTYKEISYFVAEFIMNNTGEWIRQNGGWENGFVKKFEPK

Mcl-1 = Mcl-1 (Homo sapiens, UniProt Q07820); experiment: Yeast-surface display FACS binding to Mcl-1
Mcl-1, sequence (Q07820 172-327): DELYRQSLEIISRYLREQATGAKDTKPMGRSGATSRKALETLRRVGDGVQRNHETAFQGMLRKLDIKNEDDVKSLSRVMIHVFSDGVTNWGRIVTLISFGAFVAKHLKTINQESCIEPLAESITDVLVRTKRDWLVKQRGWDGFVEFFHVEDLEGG

Substance: -QWVREIAAGLRRAADDVNAQVER [FS2, reference compound]
- selectivity for Bfl-1 ([1]; Bfl-1 versus Mcl-1, Bcl-xL, yeast-surface display): > 100 fold

Substance: -SYIDKIADLIDKVVEEINSKLE- [dF6]
- binding to target Bfl-1 (in words) (Bfl-1): did not bind to their targets with high affinity; also recorded: did not bind tightly to Bfl-1

Substance: APKEKEVAETLRKIGEEINEALK- [dM1]
- selectivity of Mcl-1 binders among Bcl-2 family paralogs (in words) ([1]; yeast-surface display): selective

Substance: APKEKEVARTLIKIGEEINEALK- [dM5]
- selectivity of Mcl-1 binders among Bcl-2 family paralogs (in words) ([1]; yeast-surface display): selective

Substance: APYLEQVARTLLHIGMEINEALR- [dM6]
- binding to target Mcl-1 (in words) (Mcl-1): did not bind to their targets with high affinity
- binding to Bcl-2 family members (in words) ([1]; yeast-surface display FACS, Bfl-1, Mcl-1, Bcl-xL): not binding to any of the Bcl-2 family members we tested
